In article PMC5271563 (ChemMedChem, 2016):
Entries after “also recorded” stand apart in the source; their conditions may differ.

Key:
hCD44(21–178) [1] = target: T1, hCD44(21–178) (Homo sapiens, UniProt P16070); test: Saturation Transfer Difference; type: binding; settings: saturating for 2 seconds at −0.28 ppm
Summary of the method: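 STD spectra used 128 scans, with 2 s saturation on-resonance at −0.28 ppm and off-resonance reference at −10 ppm. Samples contained hCD44(21–178) and test ligand, with HA8 as positive control. Conditions: 300 K in 50 mM phosphate, 150 mM NaCl, 0.02% NaN3, pH 6.7, on a 600 or 700 MHz spectrometer with cryoprobe.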

hCD44(21–178) [2] = target: T1, hCD44(21–178); test: NMR binding: 2D [1H,15N]-sofast-HMQC / 1D 1H-aliphatic spectra of 15N-hCD44; settings: for binding by 2D [1H,15N]-sofast-HMQC: 20 μM 15N-hCD44(21–178)
Summary of the method: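 Human CD44 HA-binding domain (Q21–V178) was expressed in E. coli BL21(DE3) gold pLysS in M9 with 15NH4Cl, refolded from urea-solubilised inclusion bodies, and purified as monomer by size exclusion. 2D [1H,15N]-sofast-HMQC (48 scans) and 1D 1H (128 scans) spectra were recorded at 300 K in 50 mM phosphate, 150 mM NaCl, 0.02% NaN3, pH 6.7. Spectra were compared with and without test peptide.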

hCD44(21–178) [3] = target: T1, hCD44(21–178); test: ITC competition; type: binding
hCD44(21–178) [4] = target: T1, hCD44(21–178); test: Isothermal Titration Calorimetry; type: binding; settings: 23°C, pH 6.7, 5% DMSO
DF1485 antibody = test: 2D [1H,13C]-HSQC of 13C-A6 peptide with antibody; type: binding, mouse; settings: 5 μM 13C-A6 peptide, 4 μM DF1485
Summary of the method: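 Test peptide carries a 13C-labelled N-acetyl methyl. 2D [1H,13C]-HSQC spectra were recorded without and with the mouse anti-CD44 monoclonal antibody DF1485 ([…]), using 64 scans and 4096 × 128 complex points. Conditions: 300 K, 600 or 700 MHz with cryoprobe, 50 mM phosphate, 150 mM NaCl, 0.02% NaN3, pH 6.7. Read-out was broadening or chemical shift change of the methyl signal.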

hCD44(21–178) [5] = target: T1, hCD44(21–178); test: NMR displacement / ternary binding experiments by 2D [1H,15N]-sofast-HMQC
[6] = Solubility under binding study conditions; type: physicochemical; settings: under the binding study conditions

T1 sequence (P16070 21-178): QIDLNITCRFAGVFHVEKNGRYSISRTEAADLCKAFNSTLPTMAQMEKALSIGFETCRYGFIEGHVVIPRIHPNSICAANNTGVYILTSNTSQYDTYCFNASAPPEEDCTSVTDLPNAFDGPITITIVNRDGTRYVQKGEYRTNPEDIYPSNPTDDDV

Question: For CC(=O)N[C@H]1[C@H](O[C@H]2[C@H](O)[C@@H](O)[C@H](O[C@H]3[C@H](O)[C@@H](CO)O[C@@H](O[C@H]4[C@H](O)[C@@H](O)[C@H](O[C@H]5[C@H](O)[C@@H](CO)O[C@@H](O[C@H]6[C@H](O)[C@@H](O)[C@H](O[C@H]7[C@H](O)[C@@H](CO)OC(O)[C@@H]7NC(C)=O)O[C@@H]6C(=O)O)[C@@H]5NC(C)=O)O[C@@H]4C(=O)O)[C@@H]3NC(C)=O)O[C@@H]2C(=O)O)O[C@H](CO)[C@@H](O)[C@@H]1O[C@@H]1O[C@H](C(=O)O)[C@@H](O)[C@H](O)[C@H]1O (stereo partly drawn) [HA8, [GlcNAc-GlcUA]4], which STD effect (hCD44(21–178) [1]) is on record?
Answer: significant STD effect

Question: And the “chemical shift perturbations in 2D [1H,15N]-sofast-HMQC” value (hCD44(21–178) [2]; 20 μM hCD44(21–178), 220 μM HA8, 300 K, pH 6.7)?
Answer: widespread perturbations

Question: And the “ΔH of HA8 binding in presence of compound 3 (ITC)” value (hCD44(21–178) [3]; 750-fold molar excess (55 mM) compound 3)?
Answer: -0.83 kcal/mol

Question: And the “Kd of HA8 in presence of compound 3 (ITC)” value (hCD44(21–178) [3]; hCD44(21–178) incubated with 750-fold molar excess (55 mM) compound 3, titrated with 1.6 mM HA8, 23°C, pH 6.7, 5% DMSO)?
Answer: 37.5 µM

Question: What about the “enthalpy of binding ΔH (ITC)” value (hCD44(21–178) [4]; hCD44 73 μM titrated with 1.6 mM HA8) of the same molecule?
Answer: -0.7 kcal/mol

Question: With Ac-KPSSPPEE-NH2 [A6 Peptide] as the molecule, how does the “interaction between 13C-A6 peptide and DF1485 antibody” value (DF1485 antibody) read?
Answer: no appreciable binding

Question: What about the “binding by 2D [1H,15N]-sofast-HMQC” value (hCD44(21–178) [2]; 500 μM A6 peptide, pH 6.7, listed as A6) of the same molecule?
Answer: could not observe any significant binding

Question: What about the “binding by 2D [1H,15N]-sofast-HMQC” value (hCD44(21–178) [2]; 500 μM A6 peptide, pH 6.7, listed as A6-peptide) of the same molecule?
Answer: absence of appreciable binding

Question: And the “binding by 2D [1H,15N]-sofast-HMQC” value (hCD44(21–178) [2]; 500 μM A6 peptide, pH 6.7, listed as A6 peptide)?
Answer: No appreciable binding

Question: What about the “direct interaction by ITC” value (hCD44(21–178) [4]; hCD44 73 μM titrated with 1 mM A6 peptide) of the same molecule?
Answer: absence of direct interactions

Question: What about the “displacement of DF1485 antibody from hCD44(21–178)” value (hCD44(21–178) [5]; 10 μM 15N-hCD44(21–178), 10 μM DF1485, addition of 500 μM A6 peptide) of the same molecule?
Answer: not displaced

Question: What about the “binding to hCD44 in complex with HA8” value (hCD44(21–178) [5]; A6, 15N-labeled hCD44(21–178)) of the same molecule?
Answer: did not observe significant binding

Question: Which “binding by 2D [1H,15N]-sofast-HMQC” value (hCD44(21–178) [2]; 400 μM peptide) does the source give for Ac-SRPQGPFL-NH2 here?
Answer: no significant binding

Question: With H-RLVSYNGIIFFLK-NH2 [A5G27] as the molecule, how does the “binding by 2D [1H,15N]-sofast-HMQC” value (hCD44(21–178) [2]; 200 μM A5G27) read?
Answer: no evidence of binding

Question: What about the solubility [6] of the same molecule?
Answer: limited solubility; also recorded: fairly low solubility
